# Test results: ChEMBL document CHEMBL4689842, “EUbOPEN Chemogenomics Library wave 1” (2021)
# Tested on: HEK-293T
# Assay: Multiplex assay against HEK293T;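 on Population Tubulin-Different-Phenotype (%): share of the cells with healthy nuclei that show this phenotype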
# Type: toxicity, cell-based
# Settings: human
# Method in brief: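 Per cents of healthy-nucleus cells form the tubulin, mitochondrial-mass and membrane-permeability phenotype values. Live cells were stained at seeding with Hoechst33342, BioTracker Green Microtubule Cytoskeleton Dye, MitoTracker Red and Annexin V Alexa Fluor 680. After compound addition they were imaged on a CQ1 microscope at 37°C and 5% CO2, and CellPathfinder machine-learning gating split them into Hoechst high-intensity objects or normal cells, normal cells into healthy, pyknosed or fragmented nuclei, and pyknosed cells into mitotic or apoptotic.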
# [1] = 12 h, 1 µM, compound concentration 1 uM, replicate 1
# [2] = 12 h, 1 µM, compound concentration 1 uM, replicate 2
# [3] = 12 h, 10 µM, compound concentration 10 uM, replicate 1
# [4] = 12 h, 10 µM, compound concentration 10 uM, replicate 2
# [5] = 24 h, 1 µM, compound concentration 1 uM, replicate 1
# [6] = 24 h, 1 µM, compound concentration 1 uM, replicate 2
# [7] = 24 h, 10 µM, compound concentration 10 uM, replicate 1
# [8] = 24 h, 10 µM, compound concentration 10 uM, replicate 2
# [9] = 48 h, 1 µM, compound concentration 1 uM, replicate 1
# [10] = 48 h, 1 µM, compound concentration 1 uM, replicate 2
# [11] = 48 h, 10 µM, compound concentration 10 uM, replicate 1
# [12] = 48 h, 10 µM, compound concentration 10 uM, replicate 2
smiles,measurement,setting,value
C=CC(=O)Nc1cccc(C(=O)Nc2ccc(Nc3cc(-c4[nH]c(SC)nc4C)ccn3)cc2)c1,Population Apoptotic (%),[1],48%
same,Population Fragmented Nuclei (%),[1],16%
same,Population Healthy Nuclei (%),[1],29%
same,Population Hoechst High Intensity Objects (%),[1],14%
same,Population Membrane Permeable-Phenotype (%),[1],4%
same,Population Mitochondria Different-Phenotype (%),[1],80%
same,Population Mitotic Cells (%),[1],51%
same,Population Normal (%),[1],85%
same,Population Pyknosed Nuclei (%),[1],54%
same,Population Tubulin-Different-Phenotype (%),[1],54%
same,Total Cell Count,[1],327
same,Population Apoptotic (%),[2],5%
same,Population Fragmented Nuclei (%),[2],7%
same,Population Healthy Nuclei (%),[2],45%
same,Population Hoechst High Intensity Objects (%),[2],5%
same,Population Membrane Permeable-Phenotype (%),[2],2%
same,Population Mitochondria Different-Phenotype (%),[2],24%
same,Population Mitotic Cells (%),[2],94%
same,Population Normal (%),[2],94%
same,Population Pyknosed Nuclei (%),[2],47%
same,Population Tubulin-Different-Phenotype (%),[2],17%
same,Total Cell Count,[2],190
same,Population Apoptotic (%),[3],48%
same,Population Fragmented Nuclei (%),[3],18%
same,Population Healthy Nuclei (%),[3],30%
same,Population Hoechst High Intensity Objects (%),[3],14%
same,Population Membrane Permeable-Phenotype (%),[3],20%
same,Population Mitochondria Different-Phenotype (%),[3],83%
same,Population Mitotic Cells (%),[3],51%
same,Population Normal (%),[3],85%
same,Population Pyknosed Nuclei (%),[3],51%
same,Population Tubulin-Different-Phenotype (%),[3],70%
same,Total Cell Count,[3],210
same,Population Apoptotic (%),[4],29%
same,Population Fragmented Nuclei (%),[4],4%
same,Population Healthy Nuclei (%),[4],29%
same,Population Hoechst High Intensity Objects (%),[4],6%
same,Population Membrane Permeable-Phenotype (%),[4],19%
same,Population Mitochondria Different-Phenotype (%),[4],34%
same,Population Mitotic Cells (%),[4],70%
same,Population Normal (%),[4],93%
same,Population Pyknosed Nuclei (%),[4],65%
same,Population Tubulin-Different-Phenotype (%),[4],82%
same,Total Cell Count,[4],240
same,Population Apoptotic (%),[5],48%
same,Population Fragmented Nuclei (%),[5],15%
same,Population Healthy Nuclei (%),[5],35%
same,Population Hoechst High Intensity Objects (%),[5],17%
same,Population Membrane Permeable-Phenotype (%),[5],3%
same,Population Mitochondria Different-Phenotype (%),[5],58%
same,Population Mitotic Cells (%),[5],51%
same,Population Normal (%),[5],82%
same,Population Pyknosed Nuclei (%),[5],49%
same,Population Tubulin-Different-Phenotype (%),[5],48%
same,Total Cell Count,[5],365
same,Population Apoptotic (%),[6],13%
same,Population Fragmented Nuclei (%),[6],5%
same,Population Healthy Nuclei (%),[6],64%
same,Population Hoechst High Intensity Objects (%),[6],1%
same,Population Membrane Permeable-Phenotype (%),[6],10%
same,Population Mitochondria Different-Phenotype (%),[6],16%
same,Population Mitotic Cells (%),[6],86%
same,Population Normal (%),[6],98%
same,Population Pyknosed Nuclei (%),[6],30%
same,Population Tubulin-Different-Phenotype (%),[6],34%
same,Total Cell Count,[6],227
same,Population Apoptotic (%),[7],48%
same,Population Fragmented Nuclei (%),[7],20%
same,Population Healthy Nuclei (%),[7],40%
same,Population Hoechst High Intensity Objects (%),[7],18%
same,Population Membrane Permeable-Phenotype (%),[7],5%
same,Population Mitochondria Different-Phenotype (%),[7],80%
same,Population Mitotic Cells (%),[7],52%
same,Population Normal (%),[7],81%
same,Population Pyknosed Nuclei (%),[7],39%
same,Population Tubulin-Different-Phenotype (%),[7],72%
same,Total Cell Count,[7],233
same,Population Apoptotic (%),[8],31%
same,Population Fragmented Nuclei (%),[8],5%
same,Population Healthy Nuclei (%),[8],51%
same,Population Hoechst High Intensity Objects (%),[8],5%
same,Population Membrane Permeable-Phenotype (%),[8],19%
same,Population Mitochondria Different-Phenotype (%),[8],34%
same,Population Mitotic Cells (%),[8],68%
same,Population Normal (%),[8],94%
same,Population Pyknosed Nuclei (%),[8],43%
same,Population Tubulin-Different-Phenotype (%),[8],81%
same,Total Cell Count,[8],284
same,Population Apoptotic (%),[9],38%
same,Population Fragmented Nuclei (%),[9],17%
same,Population Healthy Nuclei (%),[9],36%
same,Population Hoechst High Intensity Objects (%),[9],16%
same,Population Membrane Permeable-Phenotype (%),[9],6%
same,Population Mitochondria Different-Phenotype (%),[9],34%
same,Population Mitotic Cells (%),[9],61%
same,Population Normal (%),[9],83%
same,Population Pyknosed Nuclei (%),[9],45%
same,Population Tubulin-Different-Phenotype (%),[9],38%
same,Total Cell Count,[9],393
same,Population Apoptotic (%),[10],12%
same,Population Fragmented Nuclei (%),[10],7%
same,Population Healthy Nuclei (%),[10],78%
same,Population Hoechst High Intensity Objects (%),[10],2%
same,Population Membrane Permeable-Phenotype (%),[10],10%
same,Population Mitochondria Different-Phenotype (%),[10],8%
same,Population Mitotic Cells (%),[10],87%
same,Population Normal (%),[10],97%
same,Population Pyknosed Nuclei (%),[10],13%
same,Population Tubulin-Different-Phenotype (%),[10],26%
same,Total Cell Count,[10],435
same,Population Apoptotic (%),[11],52%
same,Population Fragmented Nuclei (%),[11],15%
same,Population Healthy Nuclei (%),[11],43%
same,Population Hoechst High Intensity Objects (%),[11],14%
same,Population Membrane Permeable-Phenotype (%),[11],4%
same,Population Mitochondria Different-Phenotype (%),[11],54%
same,Population Mitotic Cells (%),[11],47%
same,Population Normal (%),[11],85%
same,Population Pyknosed Nuclei (%),[11],40%
same,Population Tubulin-Different-Phenotype (%),[11],69%
same,Total Cell Count,[11],271
same,Population Apoptotic (%),[12],25%
same,Population Fragmented Nuclei (%),[12],8%
same,Population Healthy Nuclei (%),[12],75%
same,Population Hoechst High Intensity Objects (%),[12],3%
same,Population Membrane Permeable-Phenotype (%),[12],19%
same,Population Mitochondria Different-Phenotype (%),[12],14%
same,Population Mitotic Cells (%),[12],74%
same,Population Normal (%),[12],96%
same,Population Pyknosed Nuclei (%),[12],15%
same,Population Tubulin-Different-Phenotype (%),[12],64%
same,Total Cell Count,[12],503
C=CC(=O)Nc1ccc2ncnc(Nc3ccc(OCc4cccc(F)c4)c(Cl)c3)c2c1.Cc1ccc(S(=O)(=O)O)cc1,Population Apoptotic (%),[1],52%
same,Population Fragmented Nuclei (%),[1],11%
same,Population Healthy Nuclei (%),[1],38%
same,Population Hoechst High Intensity Objects (%),[1],11%
same,Population Mitochondria Different-Phenotype (%),[1],75%
same,Population Mitotic Cells (%),[1],47%
same,Population Normal (%),[1],88%
same,Population Pyknosed Nuclei (%),[1],49%
same,Population Tubulin-Different-Phenotype (%),[1],39%
same,Total Cell Count,[1],304
same,Population Apoptotic (%),[2],11%
same,Population Fragmented Nuclei (%),[2],6%
same,Population Healthy Nuclei (%),[2],45%
same,Population Hoechst High Intensity Objects (%),[2],2%
same,Population Membrane Permeable-Phenotype (%),[2],5%
same,Population Mitochondria Different-Phenotype (%),[2],26%
same,Population Mitotic Cells (%),[2],88%
same,Population Normal (%),[2],97%
same,Population Pyknosed Nuclei (%),[2],47%
same,Population Tubulin-Different-Phenotype (%),[2],24%
same,Total Cell Count,[2],226
same,Population Apoptotic (%),[3],51%
same,Population Fragmented Nuclei (%),[3],10%
same,Population Healthy Nuclei (%),[3],38%
same,Population Hoechst High Intensity Objects (%),[3],12%
same,Population Membrane Permeable-Phenotype (%),[3],2%
same,Population Mitochondria Different-Phenotype (%),[3],82%
same,Population Mitotic Cells (%),[3],48%
same,Population Normal (%),[3],87%
same,Population Pyknosed Nuclei (%),[3],51%
same,Population Tubulin-Different-Phenotype (%),[3],44%
same,Total Cell Count,[3],267
same,Population Apoptotic (%),[4],49%
same,Population Fragmented Nuclei (%),[4],22%
same,Population Healthy Nuclei (%),[4],21%
same,Population Hoechst High Intensity Objects (%),[4],8%
same,Population Membrane Permeable-Phenotype (%),[4],0%
same,Population Mitochondria Different-Phenotype (%),[4],27%
same,Population Mitotic Cells (%),[4],50%
same,Population Normal (%),[4],91%
same,Population Pyknosed Nuclei (%),[4],56%
same,Population Tubulin-Different-Phenotype (%),[4],27%
same,Total Cell Count,[4],184
same,Population Apoptotic (%),[5],45%
same,Population Fragmented Nuclei (%),[5],11%
same,Population Healthy Nuclei (%),[5],41%
same,Population Hoechst High Intensity Objects (%),[5],15%
same,Population Membrane Permeable-Phenotype (%),[5],3%
same,Population Mitochondria Different-Phenotype (%),[5],61%
same,Population Mitotic Cells (%),[5],54%
same,Population Normal (%),[5],84%
same,Population Pyknosed Nuclei (%),[5],47%
same,Population Tubulin-Different-Phenotype (%),[5],39%
same,Total Cell Count,[5],351
same,Population Apoptotic (%),[6],16%
same,Population Fragmented Nuclei (%),[6],7%
same,Population Healthy Nuclei (%),[6],63%
same,Population Hoechst High Intensity Objects (%),[6],2%
same,Population Membrane Permeable-Phenotype (%),[6],10%
same,Population Mitochondria Different-Phenotype (%),[6],19%
same,Population Mitotic Cells (%),[6],83%
same,Population Normal (%),[6],97%
same,Population Pyknosed Nuclei (%),[6],28%
same,Population Tubulin-Different-Phenotype (%),[6],30%
same,Total Cell Count,[6],279
same,Population Apoptotic (%),[7],56%
same,Population Fragmented Nuclei (%),[7],11%
same,Population Healthy Nuclei (%),[7],41%
same,Population Hoechst High Intensity Objects (%),[7],16%
same,Population Mitochondria Different-Phenotype (%),[7],78%
same,Population Mitotic Cells (%),[7],43%
same,Population Normal (%),[7],83%
same,Population Pyknosed Nuclei (%),[7],47%
same,Population Tubulin-Different-Phenotype (%),[7],48%
same,Total Cell Count,[7],262
same,Population Apoptotic (%),[8],48%
same,Population Fragmented Nuclei (%),[8],17%
same,Population Healthy Nuclei (%),[8],30%
same,Population Hoechst High Intensity Objects (%),[8],9%
same,Population Membrane Permeable-Phenotype (%),[8],2%
same,Population Mitochondria Different-Phenotype (%),[8],50%
same,Population Mitotic Cells (%),[8],51%
same,Population Normal (%),[8],90%
same,Population Pyknosed Nuclei (%),[8],52%
same,Population Tubulin-Different-Phenotype (%),[8],45%
same,Total Cell Count,[8],161
same,Population Apoptotic (%),[9],44%
same,Population Fragmented Nuclei (%),[9],15%
same,Population Healthy Nuclei (%),[9],47%
same,Population Hoechst High Intensity Objects (%),[9],13%
same,Population Membrane Permeable-Phenotype (%),[9],4%
same,Population Mitochondria Different-Phenotype (%),[9],32%
same,Population Mitotic Cells (%),[9],55%
same,Population Normal (%),[9],86%
same,Population Pyknosed Nuclei (%),[9],37%
same,Population Tubulin-Different-Phenotype (%),[9],32%
same,Total Cell Count,[9],430
same,Population Apoptotic (%),[10],4%
same,Population Fragmented Nuclei (%),[10],6%
same,Population Healthy Nuclei (%),[10],83%
same,Population Hoechst High Intensity Objects (%),[10],2%
same,Population Membrane Permeable-Phenotype (%),[10],11%
same,Population Mitochondria Different-Phenotype (%),[10],4%
same,Population Mitotic Cells (%),[10],96%
same,Population Normal (%),[10],97%
same,Population Pyknosed Nuclei (%),[10],10%
same,Population Tubulin-Different-Phenotype (%),[10],23%
same,Total Cell Count,[10],512
same,Population Apoptotic (%),[11],51%
same,Population Fragmented Nuclei (%),[11],16%
same,Population Healthy Nuclei (%),[11],48%
same,Population Hoechst High Intensity Objects (%),[11],12%
same,Population Membrane Permeable-Phenotype (%),[11],5%
same,Population Mitochondria Different-Phenotype (%),[11],46%
same,Population Mitotic Cells (%),[11],48%
same,Population Normal (%),[11],87%
same,Population Pyknosed Nuclei (%),[11],35%
same,Population Tubulin-Different-Phenotype (%),[11],38%
same,Total Cell Count,[11],339
same,Population Apoptotic (%),[12],60%
same,Population Fragmented Nuclei (%),[12],13%
same,Population Healthy Nuclei (%),[12],53%
same,Population Hoechst High Intensity Objects (%),[12],10%
same,Population Membrane Permeable-Phenotype (%),[12],8%
same,Population Mitochondria Different-Phenotype (%),[12],22%
same,Population Mitotic Cells (%),[12],40%
same,Population Normal (%),[12],89%
same,Population Pyknosed Nuclei (%),[12],32%
same,Population Tubulin-Different-Phenotype (%),[12],46%
same,Total Cell Count,[12],187
